Test results as given in PMC5115981 (Cancer chemotherapy and pharmacology, 2016).
Where “and” joins values, the source holds several entries; their conditions need not be identical. Equal entries are not always repeated.

Key:
[1] = Single dose pharmacokinetics in mice; type: in vivo, mouse
Procedure, shortened: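 Fasted female heterozygous Foxn1nu/Foxn1+ mice, 3 per time point (5–1440 min), received a single dose by one of three routes: 4.0 mg/kg in 10% Solutol HS IV via tail vein; the same formulation by oral gavage; or 30 mg/kg PO in 1% CMC suspension. Vehicle controls were taken at 5 and 1440 min. Sampling: cardiac-puncture EDTA plasma, tissues including brain, and metabolic-cage urine. Analysis by LC-MS/MS with a deuterated internal standard. Group means underwent non-compartmental analysis; […].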

[2] = Mouse liver microsome incubation for glucuronide metabolism; type: in vitro ADME; conditions: mouse liver microsomes 0.25 mg/mL, alamethicin, UDPGA
Procedure, shortened: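 Glucuronidation incubation used microsomes from female heterozygous Foxn1nu/Foxn1+ mouse liver. Mix: 0.1 M phosphate (pH 7.4), 0.25 mg/mL microsomal protein, 25 µg/mL alamethicin, 50 mM Tris-HCl, 10 mM MgCl2 and 1,000 ng/mL drug. A mix without UDPGA served as negative control. Samples were analysed twice: SRM monitoring of the m/z 613 glucuronide channel, then MRM quantitation of parent depletion against a curve in buffer with 0.25 mg/mL BSA. Parent expressed relative to time 0.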

[3] = Plasma protein binding by rapid equilibrium dialysis; type: in vitro ADME, mouse; conditions: for fraction unbound at 4 h, 1000 ng/mL: mouse, plasma, pH 7.2, plasma protein binding
Procedure, shortened: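 Rapid equilibrium dialysis with control mouse plasma spiked to 1,000 ng/mL from a DMSO stock (organic <0.1%). Four 200 µL replicates were dialysed against PBS (pH 7.2), shaken at 37 °C for 4 h. Both compartments were quantified by LC-MS/MS against a curve in 1:1 PBS:plasma, with samples diluted to match the matrix. Assay LLQ was 1 ng/mL.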

[4] = Mouse liver microsome incubation; type: in vitro ADME
Procedure, shortened: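 Microsomes from livers of female heterozygous Foxn1nu/Foxn1+ mice, with protein measured against a BSA standard. Incubations contained 0.5 mg/mL microsomal protein, 1,000 ng/mL drug, […], 0.1 M phosphate (pH 7.4) and <0.1% acetonitrile. Stopped with acetonitrile at 0, 15, 30, 45, 60 and 90 min, in triplicate. A positive control was run at 0 and 90 min. LC-MS used an analogue internal standard and calibrators in buffer with 0.5 mg/mL BSA. Results given as % of 0 min.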

[5] = Stability of UPCDC-10205 in mouse plasma; type: in vitro ADME
Procedure, shortened: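 Assay evaluation in control mouse plasma used QCs at 2.5, 30 and 800 ng/mL. 100 µL samples were spiked with deuterated internal standard, precipitated with acetonitrile, and supernatants dried at 37 °C under nitrogen before positive-ion MRM LC-MS/MS. Recovery and ion suppression were assessed at the 30 ng/mL QC. Also tested: bench stability during sample preparation for 4 h at room temperature, and three −80 °C freeze/thaw cycles.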

[6] = female, heterozygous Foxn1nu/Foxn1+, mouse, plasma, iv, 4 mg/kg
[7] = female, heterozygous Foxn1nu/Foxn1+, mouse, plasma, po, 4 mg/kg
[8] = female, heterozygous Foxn1nu/Foxn1+, mouse, plasma, po, 30 mg/kg
[9] = female, heterozygous Foxn1nu/Foxn1+, mouse, red blood cells (RBC), iv, 4 mg/kg
[10] = female, heterozygous Foxn1nu/Foxn1+, mouse, red blood cells, po, 4 mg/kg
[11] = female, heterozygous Foxn1nu/Foxn1+, mouse, skeletal muscle, po, 4 mg/kg
[12] = mouse plasma spiked at 1,000 ng/mL, RED, 37 °C, 4 hours, calculated using the LLQ value (1 ng/mL)

COc1ccc(C2=Nn3c(nnc3-c3cc(-c4ccc(Cl)cc4)n[nH]3)SC2C)cc1 (stereo not drawn) [UPCDC-10205, 3-(3-(4-chlorophenyl)-1H-pyrazole-5-yl)-6-(4-methoxyphenyl)-7-methyl-7H-[1,2,4]triazolo[3,4-b][1,3,4]thiadiazine]
AUC(0-t) [1, 6]: 1020 ng·h/mL | Tmax [1, 6]: 5 min | half-life [1, 6]: 36 min | Cmax ([1]; female, heterozygous Foxn1nu/Foxn1+, mouse, plasma, iv, 4 mg/kg, mice, IV 4 mg/kg in 10% Solutol HS, plasma): 1710 ng/mL | Vd ([1]; female, heterozygous Foxn1nu/Foxn1+, mouse, plasma, iv, 4 mg/kg, Vd, mice, IV 4 mg/kg, plasma): 3.4 L/kg | Vd ([1]; female, heterozygous Foxn1nu/Foxn1+, mouse, plasma, iv, 4 mg/kg, Vss, mice, IV 4 mg/kg, plasma): 2 L/kg | clearance ([1]; female, heterozygous Foxn1nu/Foxn1+, mouse, plasma, iv, 4 mg/kg, clearance, mice, IV 4 mg/kg, plasma): 65.2 mL/min/kg | bioavailability ([1]; female, heterozygous Foxn1nu/Foxn1+, mouse, plasma, oral, 30 mg/kg): 0.3% | AUC(0-t) [1, 7]: 52.1 ng·h/mL | Tmax [1, 7]: 30 min | half-life [1, 7]: 48 min | Cmax ([1]; female, heterozygous Foxn1nu/Foxn1+, mouse, plasma, po, 4 mg/kg, mice, PO 4 mg/kg in 10% Solutol HS, plasma): 35 ng/mL | AUC(0-t) [1, 8]: 25.7 ng·h/mL | Tmax [1, 8]: 60 min | half-life [1, 8]: 204 min | Cmax ([1]; female, heterozygous Foxn1nu/Foxn1+, mouse, plasma, po, 30 mg/kg, mice, PO 30 mg/kg suspension in 1% CMC, plasma): 6.7 ng/mL | AUC(0-t) [1, 9]: 556 ng·h/mL | Tmax [1, 9]: 5 min | Cmax ([1]; female, heterozygous Foxn1nu/Foxn1+, mouse, red blood cells (RBC), iv, 4 mg/kg, mice, IV 4 mg/kg in 10% Solutol HS, RBC): 980 ng/mL | Cmax ([1]; female, heterozygous Foxn1nu/Foxn1+, mouse, red blood cells (RBC), po, 4 mg/kg, mice, PO 4 mg/kg in 10% Solutol HS, RBC): 16 ng/mL | AUC(0-t) [1, 10]: 23.5 ng·h/mL | Tmax [1, 10]: 30 min | AUC(0-t) [1, 11]: 91.4 ng·h/mL | Tmax [1, 11]: 60 min | level in pooled urine as % of the total amount administered ([1]; mice, IV 4 mg/kg, 0-6 h collection): 0.0011% | level in pooled urine as % of the total amount administered ([1]; mice, IV 4 mg/kg, 6-24 h collection): 0.0010% | clearance ([1]; mice, IV 4 mg/kg, plasma, 4 mg/kg): 65 mL/min/kg | peak plasma concentration after IV dosing ([1]; mice, IV 4 mg/kg, 4 mg/kg): 1.7 µg/mL and 4.0 µM | plasma level by the 6 h time point ([1]; mice, IV 4 mg/kg, LLQ 1 ng/mL): below the lower limit of quantitation | %F (oral bioavailability, using AUC0-t) ([1]; mice, PO 4 mg/kg in 10% Solutol HS vs IV 4 mg/kg, plasma, 4 mg/kg): 5.1% | level in pooled urine as % of the total dose ([1]; mice, PO 4 mg/kg, 0-6 h): 0.0077% | urine concentration ([1]; mice, PO 4 mg/kg, 6-24 h): below the LLQ | time of Cmax after administration ([1]; mice, PO 4 mg/kg, plasma): 0.5 h | plasma concentrations after the 2 h time point ([1]; mice, PO 4 mg/kg, LLQ 1 ng/mL): below the LLQ | time of Cmax after administration ([1]; mice, PO 30 mg/kg in 1% CMC suspension, plasma): 1.0 h | urine concentration ([1]; mice, PO 30 mg/kg in 1% CMC, all urine samples): below the LLQ | amount excreted in urine ([1]; mice, renal excretion): < 0.1 % of dose | tissue distribution ([1]; mice, tissue levels compared with plasma): extensive tissue distribution | UPCDC-10205 remaining relative to time 0 after 60 min [2]: 67% | concentration in the plasma portion of the RED device ([3]; average of 4 replicates, 37 °C, 4 hours): 1,091 ng/mL | concentration in the saline buffer portion of the RED device ([3]; below the 1 ng/mL assay LLQ): 0.2 ng/mL | plasma protein binding [3, 12]: > 99.9% | fraction unbound at 4 h, 1000 ng/mL ([3]; mouse plasma spiked at 1,000 ng/mL, RED, 37 °C, 4 hours, calculated using 0.2 ng/mL): ~0.0002 | fraction unbound at 4 h, 1000 ng/mL [3, 12]: < 0.0009 | metabolic stability among the four analogues ([4]; mouse liver microsome incubation): metabolically most stable | substrate depletion in the initial incubation ([4]; mouse liver microsomes, NADPH, 90 min): 20% | stability in plasma during sample preparation ([5]; QCM (30 ng/mL), 4 h at room temperature): 100.8% | recovery at 30 ng/mL ([5]; mouse): 112%
